In ChEMBL document CHEMBL1154198, “Chemical genetics of Plasmodium falciparum” (Nature, 2010):

What was measured:
[1] = test system: Plasmodium falciparum; experiment: ST_JUDE: Cytotoxicity against Plasmodium falciparum D10 transfected with yeast DHOD; type: functional, organism-based
[2] = test system: Plasmodium falciparum; experiment: ST_JUDE: Cytotoxicity against Plasmodium falciparum W2; type: functional, organism-based
[3] = ST_JUDE: Cytotoxicity using luciferase to measure ATP as an indicator of the viability of human Burkitt''s lymphoma lymphoblast cells (Raji); type: toxicity, cell-based
[4] = ST_JUDE: Cytotoxicity using luciferase to measure ATP as an indicator of the viability of human epithelial embryonic kidney cells (HEK293); type: toxicity, cell-based
[5] = ST_JUDE: Cytotoxicity using luciferase to measure ATP as an indicator of the viability of human foreskin fibroblast cells (BJ); type: toxicity, cell-based
[6] = test system: Plasmodium falciparum; experiment: ST_JUDE: Cytotoxicity against Plasmodium falciparum V1/S; type: functional, organism-based
[7] = test system: Leishmania major; experiment: ST_JUDE: Cytotoxicity using Alamar Blue to measure viability of Leishmania major; type: functional, organism-based
How it was run: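 L. major promastigotes; drug susceptibility read with Alamar Blue.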

[8] = test system: Plasmodium falciparum; experiment: ST_JUDE: Cytotoxicity against Plasmodium falciparum K1; type: functional, organism-based
How it was run: (§1)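 Asexual P. falciparum grown in human erythrocytes, exposed to compounds for 72 h, and growth read as the DNA quantity in treated versus control cultures. Dose-response run at 12 concentrations from 10 μM to 5 nM.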

[9] = test system: Plasmodium falciparum; experiment: ST_JUDE: Cytotoxicity against Plasmodium falciparum SB-A6; type: functional, organism-based
[10] = test system: Plasmodium falciparum; experiment: ST_JUDE: Cytotoxicity against Plasmodium falciparum 3D7; type: functional, organism-based; how it was run: as §1
[11] = test system: Toxoplasma gondii; experiment: ST_JUDE: Growth inhibition of to Toxoplasma gondii, in human U-2OS cells, as measured by luciferase.; type: functional, organism-based; settings: RH, U2OS
How it was run: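 T. gondii parasites engineered to express luciferase; drug sensitivity read by luminescence.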

[12] = test system: Trypanosoma brucei; experiment: ST_JUDE: Cytotoxicity using luciferase to measure ATP as an indicator of the viability of Trypanosoma brucei; type: functional, organism-based
[13] = test system: Plasmodium falciparum; experiment: ST_JUDE: Cytotoxicity against Plasmodium falciparum Dd2; type: functional, organism-based
[14] = test system: Plasmodium falciparum; experiment: ST_JUDE: Plasmodium falciparum K1 EC50 (uM) as measured by SYBR green dye; type: functional, organism-based
[15] = test system: Plasmodium falciparum; experiment: ST_JUDE: Plasmodium falciparum 3D7 EC50 (uM) as measured by SYBR green dye; type: functional, organism-based
[16] = ST_JUDE: Cytotoxicity using luciferase to measure ATP as an indicator of the viability of human epithelial hepatocellular carcinoma cells (HepG2); type: toxicity, cell-based

SMILES | EC50 [1] | EC50 [2] | EC50 [3] | EC50 [4] | EC50 [5] | EC50 [6] | EC50 [7] | EC50 [8] | EC50 [9] | EC50 [10] | EC50 [11] | EC50 [12] | EC50 [13] | EC50 [14] | EC50 [15] | EC50 [16]
Cc1ccc(NC(=O)c2c(I)cnn2C)cc1[N+](=O)[O-] | > 11.7 µM | 0.583 µM | > 45.7 µM | > 45.7 µM | > 45.7 µM | 3.73 µM | > 19.6 µM | > 11.7 µM | > 11.7 µM | 0.769 µM | > 25.1 µM | > 43.9 µM | 0.822 µM | 1.05 µM | 0.705 µM | > 45.7 µM
CCc1ccc(Nc2cc(C)c3ccc(O)cc3n2)cc1 | 0.595 µM | 0.714 µM | 30.8 µM | > 43.6 µM | > 43.6 µM | 0.182 µM | > 18.7 µM | 0.188 µM | 0.831 µM | 0.636 µM | > 23.9 µM | > 41.8 µM | 0.784 µM | 0.127 µM | 0.733 µM | 23.5 µM
CC(C)(C)c1cc(/N=N/C(=O)c2ccncc2)cc(C(C)(C)C)c1O | 0.478 µM | 1.11 µM | 0.682 µM | 0.971 µM | > 28.4 µM | 0.508 µM | > 12.2 µM | 0.48 µM | 0.463 µM | 0.602 µM | 2.3 µM | 1.01 µM | 1.01 µM | 0.496 µM | 0.545 µM | > 28.4 µM
CCCCCCn1c(=N)n(CC(O)COc2ccccc2C)c2ccccc21 (centres undefined) | 6.57 µM | 1.29 µM | 12.6 µM | 20.3 µM | 16.8 µM | 2.09 µM | > 23.4 µM | 1.43 µM | 4.67 µM | 2.2 µM | 13.9 µM | 3.73 µM | 1.11 µM | 0.715 µM | 1.26 µM | 6.98 µM
CCOc1ccccc1N1CCN(Cc2cc(Br)cc(OC)c2O)CC1 | 2.42 µM | 2.93 µM | > 36.8 µM | > 36.8 µM | > 36.8 µM | 0.643 µM | > 15.7 µM | 0.478 µM | 1.14 µM | 1.51 µM | > 20.1 µM | > 35.3 µM | 1.17 µM | 1.11 µM | 1.21 µM | > 36.8 µM
CCCn1c2c(c(=N)c3c1CCC3)CCCC2 | > 10.4 µM | > 10.4 µM | > 40.3 µM | > 40.3 µM | > 40.3 µM | 7.63 µM | 0.532 µM | 3 µM | 3.61 µM | 2.56 µM | > 22.1 µM | > 38.7 µM | 1.97 µM | 3.02 µM | 2.96 µM | > 40.3 µM
CCN(CC)Cc1cc(Nc2ccnc3cc(Cl)ccc23)ccc1O | 0.0499 µM | 0.012 µM | > 40.2 µM | > 40.2 µM | > 40.2 µM | 0.045 µM | > 17.2 µM | 0.0426 µM | 0.0325 µM | 0.0443 µM | > 22.1 µM | > 38.6 µM | 0.0744 µM | 0.0261 µM | 0.0286 µM | > 40.2 µM
CCn1nc(-c2ccc(C(F)(F)F)cc2)nc2c(=O)n(C)c(=O)nc1-2 | 0.613 µM | 0.0904 µM | > 50.1 µM | > 50.1 µM | > 50.1 µM | 0.225 µM | > 21.4 µM | 0.246 µM | 1.3 µM | 0.403 µM | > 27.4 µM | > 48 µM | 4.55 µM | 1.37 µM | 0.779 µM | 2.87 µM
Cc1oc2c(c1C(=O)NCCC(C)C)C(=O)c1ccccc1C2=O | 0.842 µM | > 10.9 µM | > 42.5 µM | > 42.5 µM | > 42.5 µM | > 10.9 µM | > 18.2 µM | 1.17 µM | 1.12 µM | 1.23 µM | > 23.3 µM | 2.38 µM | 2.34 µM | 0.424 µM | 7.61 µM | > 42.5 µM
CCOc1cc(C2CC(=O)NC3=C2C(=O)CC(c2cc(OC)ccc2OC)C3)ccc1O (centres undefined) | 1.14 µM | 1.98 µM | > 40.9 µM | > 40.9 µM | > 40.9 µM | 1.66 µM | > 17.5 µM | 1.09 µM | 1.13 µM | 1.05 µM | > 22.4 µM | > 39.2 µM | 1.38 µM | 1.28 µM | 1.07 µM | > 40.9 µM
COc1ccccc1C1CC2=NC(C)=C(C(=O)OC(C)C)C(c3ccc(Cl)cc3)C2=C(O)C1 (centres undefined) | 0.779 µM | > 7.68 µM | > 29.9 µM | > 29.9 µM | > 29.9 µM | 0.846 µM | > 12.8 µM | 0.641 µM | 0.753 µM | 1.01 µM | > 16.4 µM | 0.68 µM | 1.1 µM | 0.688 µM | 1.28 µM | > 29.9 µM
C/C=C/c1n(C)c2ccccc2[n+]1C | 0.701 µM | 1.9 µM | > 40.2 µM | > 40.2 µM | > 40.2 µM | 1.39 µM | > 17.2 µM | 0.993 µM | 1.07 µM | 0.916 µM | > 22 µM | > 38.6 µM | 1.63 µM | 1.38 µM | 1.5 µM | > 40.2 µM
Oc1ccc(Cl)cc1CN1CCN(c2cccc(C(F)(F)F)c2)CC1 | 1.65 µM | > 9.07 µM | > 35.3 µM | > 35.3 µM | > 35.3 µM | 0.855 µM | > 15.1 µM | 0.476 µM | 2.13 µM | 1.57 µM | > 19.4 µM | > 33.9 µM | 1.55 µM | 0.886 µM | 2.37 µM | > 35.3 µM
Oc1ccc(C2NCc3ccccc3-n3cccc32)cc1Cl (centres undefined) | 1.77 µM | 1.09 µM | > 46 µM | > 46 µM | > 46 µM | 0.36 µM | > 19.7 µM | 0.395 µM | 2.35 µM | 1.49 µM | > 25.2 µM | > 44.1 µM | 1.38 µM | 0.357 µM | 1.25 µM | > 46 µM
CCN(CC)CCN1C(=O)c2ccccc2NC1c1ccc(Cl)cc1 (centres undefined) | 1.87 µM | 1.95 µM | > 42.9 µM | > 42.9 µM | > 42.9 µM | 1.14 µM | > 18.4 µM | 1.67 µM | 2 µM | 2.18 µM | > 23.5 µM | > 41.1 µM | 1.12 µM | 0.526 µM | 0.578 µM | > 42.9 µM
Cc1ccccc1/N=C1\C=C(NS(=O)(=O)c2ccc(F)cc2)c2ccccc2C1=O | 0.161 µM | 0.216 µM | 3.14 µM | 6.29 µM | 5.88 µM | 0.114 µM | > 14.9 µM | 0.0981 µM | 0.303 µM | 0.221 µM | > 19.1 µM | 0.946 µM | 0.435 µM | 0.182 µM | 0.497 µM | 6.13 µM
Cc1ccc(C)c(N2CCN(Cc3cc(Br)ccc3O)CC2)c1 | 0.579 µM | 0.571 µM | > 35.6 µM | > 35.6 µM | > 35.6 µM | 0.297 µM | > 15.3 µM | 0.206 µM | 0.716 µM | 0.531 µM | > 19.5 µM | 28.3 µM | 0.427 µM | 0.178 µM | 0.395 µM | > 35.6 µM
CCc1ccccc1NC(=O)C1c2ccccc2C(=O)N(CC(C)C)C1c1cccs1 (centres undefined) | 1.08 µM | 0.679 µM | > 43 µM | > 43 µM | > 43 µM | 1.15 µM | > 18.4 µM | 1.08 µM | 1.01 µM | 0.938 µM | > 23.6 µM | 12.9 µM | 1.21 µM | 0.526 µM | 0.511 µM | > 43 µM
Cc1ccc(NC(=O)C2c3ccccc3C(=O)N(CC(C)C)C2c2cccs2)cc1C (centres undefined) | 0.182 µM | 3.81 µM | > 41.2 µM | > 41.2 µM | > 41.2 µM | 0.348 µM | > 17.6 µM | 0.182 µM | 0.232 µM | 0.208 µM | > 22.6 µM | 6.31 µM | 0.323 µM | 0.129 µM | 0.0631 µM | > 41.2 µM
